Assay results from ChEMBL document CHEMBL5108057, “Development of MAO-A and 5-HT2AR Dual Inhibitors with Improved Antidepressant Activity” (J Med Chem, 2022).
pIC50: −log10 of the molar value. The source made the active and inactive calls. The calls are words filed in the database; no cut-off is given here.

Columns and labels:
Mus musculus [1] = experiment: Antidepressant activity in reserpine-induced mouse assessed as downregulation of 5-HT2AR expression at 20 mg/kg pretreated with reserpine for 3 days followed by compound addition on day 4 to 10 by Western blot analysis; format: functional, organism-based; details: time 6.0 day
In short: (§1)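 ICR mice given reserpine 1 mg/kg i.p. for 3 consecutive days, then treated daily on days 4–10 (saline 10 mL/kg as vehicle control). Whole-brain protein quantified by BCA, diluted to 3 mg/mL, 10 μL run on 4–20% SDS-PAGE, transferred, blocked, primary antibody 4 °C overnight, secondary 1 h room temperature. Relative 5-HT1AR and 5-HT2AR levels, mean ± SD, n = 3.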

Mus musculus [2] = experiment: Antidepressant activity in reserpine-induced mouse assessed as increase in 5-HT1AR expression at 20 mg/kg pretreated with reserpine for 3 days followed by compound addition on day 4 to 10 by Western blot analysis; format: functional, organism-based; details: time 6.0 day; in short: as §1
[3] = Inhibition of 5-HT2AR mRNA expression in zebra fish AB assessed as fold decrease in 2 delta delta CT level at 1 uM by RT-qPCR method relative to control; format: functional, Danio rerio
In short: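 Total RNA from zebrafish was extracted with Trizol and reverse-transcribed with MMLV. SYBR Green qPCR: 95 °C 2 min; 40 cycles of 95, 60 and 72 °C, 30 s each; then 72 °C for 5 min. 5-HT2AR was normalized to GAPDH by the 2^−ΔΔCT method; mean ± SD, n = 3.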

[4] = target: T1, Amine oxidase [flavin-containing] A (Homo sapiens, UniProt P21397); experiment: Inhibition of MAO-A (unknown origin) using p-tyramine as substrate preincubated for 15 mins followed by substrate addition and measured after 15 mins by Amplex red fluorescence based microplate reader assay
T1 sequence (P21397 whole entry): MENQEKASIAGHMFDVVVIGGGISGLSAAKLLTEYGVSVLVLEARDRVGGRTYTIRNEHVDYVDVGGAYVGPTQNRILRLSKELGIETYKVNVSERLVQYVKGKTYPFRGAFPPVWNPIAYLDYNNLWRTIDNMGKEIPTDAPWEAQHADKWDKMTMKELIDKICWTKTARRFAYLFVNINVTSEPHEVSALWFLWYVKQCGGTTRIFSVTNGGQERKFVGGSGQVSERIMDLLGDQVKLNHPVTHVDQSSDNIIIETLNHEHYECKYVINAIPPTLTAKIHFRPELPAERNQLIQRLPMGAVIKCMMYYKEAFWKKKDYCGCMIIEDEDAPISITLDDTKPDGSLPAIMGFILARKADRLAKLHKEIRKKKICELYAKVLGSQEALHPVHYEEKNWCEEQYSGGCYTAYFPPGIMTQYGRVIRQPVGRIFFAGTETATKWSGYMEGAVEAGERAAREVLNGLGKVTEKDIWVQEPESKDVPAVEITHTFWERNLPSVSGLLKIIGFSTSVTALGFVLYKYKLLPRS

[5] = target: T2, Amine oxidase [flavin-containing] B (Homo sapiens, UniProt P27338); experiment: Inhibition of MAO-B (unknown origin) using p-tyramine as substrate preincubated for 15 mins followed by substrate addition and measured after 15 mins by Amplex red fluorescence based microplate reader assay
T2 sequence (P27338 whole entry): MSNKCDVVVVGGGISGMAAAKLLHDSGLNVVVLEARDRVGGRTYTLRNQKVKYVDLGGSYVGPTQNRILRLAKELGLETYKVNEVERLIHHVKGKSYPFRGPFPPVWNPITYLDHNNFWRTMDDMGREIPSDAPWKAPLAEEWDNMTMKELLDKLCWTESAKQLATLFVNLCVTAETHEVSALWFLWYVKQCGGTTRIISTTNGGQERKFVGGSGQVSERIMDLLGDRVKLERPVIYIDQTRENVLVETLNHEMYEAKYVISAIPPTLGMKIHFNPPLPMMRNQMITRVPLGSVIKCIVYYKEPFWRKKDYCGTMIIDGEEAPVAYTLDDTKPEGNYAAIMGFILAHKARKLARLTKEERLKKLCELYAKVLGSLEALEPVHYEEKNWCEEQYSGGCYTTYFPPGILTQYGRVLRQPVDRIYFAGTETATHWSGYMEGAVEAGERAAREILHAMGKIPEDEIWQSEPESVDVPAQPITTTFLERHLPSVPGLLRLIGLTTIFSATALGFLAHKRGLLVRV

Homo sapiens = organism: Homo sapiens; experiment: Selectivity index, ratio of IC50 for inhibition of MAO-B (unknown origin) to IC50 for inhibition of MAO-A (unknown origin)
In short: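 Amplex Red coupled assay. Test sample was preincubated with MAO-A or MAO-B at 37 °C for 15 min. p-Tyramine substrate working solution was added, with HRP converting the H2O2 formed to resorufin, for a further 15 min at 37 °C. Fluorescence read at Ex 545/Em 590 nm. […] SI = MAO-B IC50 / MAO-A IC50.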

[6] = Cytotoxicity against human L02 cells assessed as reduction in cell growth measured after 48 hrs by MTT assay; format: toxicity, cell-based
In short: (§2)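 MTT assay: PC12, SH-SY5Y or L02 cells at 5.0 × 10^3 per well were grown for 24 h, treated with compound dilutions from 10 mM DMSO stocks, and cultured 48 h. MTT was then added for 4 h at 37 °C, formazan dissolved in DMSO, and absorbance read at 570 nm. Viability is relative to blank control; IC50 from three repeats. Media contained 10% FBS.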

[7] = Cytotoxicity against human SH-SY5Y cells assessed as reduction in cell growth measured after 48 hrs by MTT assay; format: toxicity, cell-based; in short: as §2
[8] = Cytotoxicity against rat PC-12 cells assessed as reduction in cell growth measured after 48 hrs by MTT assay; format: toxicity, cell-based; in short: as §2

SMILES: CNCCC(Oc1ccc(C(F)(F)F)cc1)c1ccccc1 (centres undefined)
- Activity (Mus musculus [1]): Active
- Activity (Mus musculus [2]): Active

SMILES: O=C1c2ccccc2-c2nccc3cc(OCCCN4CCN(c5cccc(Cl)c5Cl)CC4)cc1c23
- fold change (FC) [3]: 0.055
- pIC50 [4]: 7.96
- pIC50 [5]: 5.82
- Ratio IC50 (Homo sapiens): 139
- IC50 at 48 h [6]: > 100 µM
- IC50 at 48 h [7]: > 10 µM
- IC50 at 48 h [8]: > 10 µM

SMILES: O=C1c2ccccc2-c2nccc3cc(O)cc1c23
- fold change (FC) [3]: 2.675
- pIC50 [4]: 5.90
- pIC50 [5]: 4.63
- Ratio IC50 (Homo sapiens): 18.6

SMILES: O=C1c2ccccc2-c2nccc3cc(OCCCCCN4CCN(c5cccc(Cl)c5Cl)CC4)cc1c23
- fold change (FC) [3]: 0.049
- pIC50 [4]: 8.22
- pIC50 [5]: 6.05
- Ratio IC50 (Homo sapiens): 148
- IC50 at 48 h [6]: > 100 µM
- IC50 at 48 h [7]: > 10 µM
- IC50 at 48 h [8]: > 10 µM

SMILES: COc1ccccc1N1CCN(CCCCOc2cc3c4c(nccc4c2)-c2ccccc2C3=O)CC1
- fold change (FC) [3]: 0.685
- pIC50 [4]: 7.04
- pIC50 [5]: 5.37
- Ratio IC50 (Homo sapiens): 47
- IC50 at 48 h [6]: > 100 µM
- IC50 at 48 h [7]: > 10 µM
- IC50 at 48 h [8]: > 10 µM

SMILES: O=C1c2ccccc2-c2nccc3cc(OCCCCN4CCN(c5ccccc5)CC4)cc1c23
- fold change (FC) [3]: 1.341
- pIC50 [4]: 7.31
- pIC50 [5]: 5.47
- Ratio IC50 (Homo sapiens): 69.8
- IC50 at 48 h [6]: > 100 µM
- IC50 at 48 h [7]: > 10 µM
- IC50 at 48 h [8]: > 10 µM

SMILES: COc1ccccc1N1CCN(CCCCCOc2cc3c4c(nccc4c2)-c2ccccc2C3=O)CC1
- fold change (FC) [3]: 0.142
- pIC50 [4]: 7.85
- pIC50 [5]: 5.86
- Ratio IC50 (Homo sapiens): 98.6
- IC50 at 48 h [6]: > 100 µM
- IC50 at 48 h [7]: > 10 µM
- IC50 at 48 h [8]: > 10 µM

SMILES: O=C1c2ccccc2-c2nccc3cc(OCCCN4CCN(c5ccccc5F)CC4)cc1c23
- fold change (FC) [3]: 0.038
- pIC50 [4]: 8.30
- pIC50 [5]: 6.00
- Ratio IC50 (Homo sapiens): 202
- IC50 at 48 h [6]: > 100 µM
- IC50 at 48 h [7]: > 10 µM
- IC50 at 48 h [8]: > 10 µM

SMILES: O=C1c2ccccc2-c2nccc3cc(OCCCCCN4CCN(c5ccccc5Cl)CC4)cc1c23
- fold change (FC) [3]: 1.804
- pIC50 [4]: 7.07
- pIC50 [5]: 5.38
- Ratio IC50 (Homo sapiens): 48.7
- IC50 at 48 h [6]: > 100 µM
- IC50 at 48 h [7]: > 10 µM
- IC50 at 48 h [8]: > 10 µM

SMILES: O=C1c2ccccc2-c2nccc3cc(OCCCCCN4CCN(c5ccccc5)CC4)cc1c23
- fold change (FC) [3]: 0.06
- pIC50 [4]: 8.05
- pIC50 [5]: 5.84
- Ratio IC50 (Homo sapiens): 162
- IC50 at 48 h [6]: > 100 µM
- IC50 at 48 h [7]: > 10 µM
- IC50 at 48 h [8]: > 10 µM

SMILES: O=C1c2ccccc2-c2nccc3cc(OCCCCN4CCN(c5ccccc5F)CC4)cc1c23
- fold change (FC) [3]: 0.048
- pIC50 [4]: 8.10
- pIC50 [5]: 5.83
- Ratio IC50 (Homo sapiens): 186
- IC50 at 48 h [6]: > 100 µM
- IC50 at 48 h [7]: > 10 µM
- IC50 at 48 h [8]: > 10 µM

SMILES: O=C1c2ccccc2-c2nccc3cc(OCCCCN4CCN(c5cccc(Cl)c5Cl)CC4)cc1c23
- fold change (FC) [3]: 0.578
- pIC50 [4]: 7.14
- pIC50 [5]: 5.67
- Ratio IC50 (Homo sapiens): 30
- IC50 at 48 h [6]: > 100 µM
- IC50 at 48 h [7]: > 10 µM
- IC50 at 48 h [8]: > 10 µM

SMILES: O=C1c2ccccc2-c2nccc3cc(OCCCN4CCN(c5ccccc5)CC4)cc1c23
- fold change (FC) [3]: 0.069
- pIC50 [4]: 8.05
- pIC50 [5]: 6.07
- Ratio IC50 (Homo sapiens): 94.4
- IC50 at 48 h [6]: > 100 µM
- IC50 at 48 h [7]: > 10 µM
- IC50 at 48 h [8]: > 10 µM

SMILES: COc1ccccc1N1CCN(CCCOc2cc3c4c(nccc4c2)-c2ccccc2C3=O)CC1
- fold change (FC) [3]: 0.2
- pIC50 [4]: 7.27
- pIC50 [5]: 5.49
- Ratio IC50 (Homo sapiens): 60.4
- IC50 at 48 h [6]: > 100 µM
- IC50 at 48 h [7]: > 10 µM
- IC50 at 48 h [8]: > 10 µM

SMILES: O=C1c2ccccc2-c2nccc3cc(OCCCN4CCN(c5ccccc5Cl)CC4)cc1c23
- fold change (FC) [3]: 1.886
- pIC50 [4]: 6.44
- pIC50 [5]: 4.82
- Ratio IC50 (Homo sapiens): 41.9
- IC50 at 48 h [6]: > 100 µM
- IC50 at 48 h [7]: > 10 µM
- IC50 at 48 h [8]: > 10 µM

SMILES: O=C1c2ccccc2-c2nccc3cc(OCCCCN4CCN(c5ccccc5Cl)CC4)cc1c23
- fold change (FC) [3]: 2.575
- pIC50 [4]: 6.30
- pIC50 [5]: 4.90
- Ratio IC50 (Homo sapiens): 25.3
- IC50 at 48 h [6]: > 100 µM
- IC50 at 48 h [7]: > 10 µM
- IC50 at 48 h [8]: > 10 µM
